Test: Toxicity liver stage against HepG2, at 10uM
Format: cell-based
Parameters: test concentration 10 uM, cell line HepG2-A16-CD81EGFP
Settings: human, HepG2-A16-CD81EGFP cells; read-out: INHIBITION
Summary of the method: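 Uninfected HepG2-A16-CD81EGFP cells, 3 × 10^3 per well, 1536-well, plated on prespotted compound at 10 μM final, parasite-free screening media added to match infected plates; puromycin 10 μM positive, DMSO 0.5% negative; run in parallel with 48 h PbLuc assay at 37 °C, 5% CO2; viability by CellTiter-Glo luminescence, normalized to controls.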

| SMILES | cytotoxicity at 10 µM |
| --- | --- |
| CC(C)N1CCCn2nc(C(=O)NCCc3ccccn3)cc2C1 | -1.95% |
| COc1cc(C(=O)N2CCCC(c3cc(C)[nH]n3)C2)cc(OC)c1C (stereo unspecified) | -10.5% |
| CN1CCOCC2(CCCN(C(=O)c3cnccn3)C2)C1 (stereo unspecified) | -75.4% |
| CC(C)c1nc(C(=O)N2C[C@@H]3CC[C@H]2CN(C2CCOCC2)C3)cs1 | 5.31% |
| C(=C\c1ccccc1)/CNCC1CCc2nncn2C1 (stereo unspecified) | 16.8% |
| CC(O)CN1CCC(CN(C)Cc2ccc(C#N)cc2F)CC1 (stereo unspecified) | -1.87% |
| Cc1nc(CNC(=O)Nc2ccc3c(ccn3CCN(C)C)c2)no1 | -21.8% |
| CC(C)c1cc(C(=O)N2CCCC3(CCNC3)C2)no1 (stereo unspecified) | 5.28% |
| O=C(c1ccc(O)nc1)N1CCc2ccc(O)cc2C1 | -8.77% |
| O=C(CC1[C@H]2CN(C(=O)Cc3ccccn3)C[C@@H]12)Nc1cccnc1 (stereo partly specified) | 10.1% |
| Cc1c[nH]c(CN2CCCCC2CCc2cccc(O)c2)c(C)c1=O (stereo unspecified) | -14.6% |
| CN1CCN([C@@H]2CCN(Cc3cccc(-n4cccn4)c3)C[C@H]2O)CC1 | 8.42% |
| CCn1nc(CNC(=O)C2CCCN(CC(N)=O)C2)c2ccccc21 (stereo unspecified) | -9.65% |
| Cc1cnn(CC2CCCCN2C(=O)Cc2csc(C)n2)c1 (stereo unspecified) | 2.26% |
| CC(C)c1nnc2n1CCN(CCC(=O)Nc1sccc1C#N)C2 | -25.8% |
| CC(C)c1cc(NCC(O)c2ccncc2)n2nccc2n1 (stereo unspecified) | -1.8% |
| CC(Cn1cccn1)NC(=O)NCCCN1CCCCCC1=O (stereo unspecified) | 12.3% |
| Cc1cc(N(C)CCn2ccnc2C)n2nccc2n1 | 4.09% |
| O=C(CSc1ccccc1)Nc1cnn(CC(=O)N2CCCO2)c1 | -0.969% |

| SMILES | cytotoxicity at 10 µM |
| --- | --- |
| CCOCCC(=O)Nc1cc(C(N)=O)ccc1N1CCCC(C)C1 (stereo unspecified) | -43% |
| CN(Cc1cccc(F)c1)S(=O)(=O)N1CCOCC1 | -1.97% |
| CNC(=O)c1ccc(CNc2ccncc2Cl)cc1 | 17.7% |
| CN(C)c1cc(C2CCCN2)ccn1 (stereo unspecified) | 5.8% |
| CCNC(=O)CN(CC)C(=O)Cc1csc(C(C)C)n1 | 1.29% |
| O=C(NCCCn1ccnc1)C1CCC(=O)N1Cc1cccs1 (stereo unspecified) | -4.94% |
| CCCc1nc(C)c(CNc2nc(C)nc3onc(C)c23)s1 | 1.6% |
| O=S(=O)(c1ccc(-c2nc3c([nH]2)CCNC3)cc1)N1CCCC1 | -2.09% |
| O=C(Nc1ccc(F)cc1)N1CCC(CO)(Nc2ccccc2)CC1 | 2.94% |
| O=C(CSCc1ccccn1)NCC1CCN(C2CC2)C1 (stereo unspecified) | -14.8% |
| COCCN1CCN(CCS(=O)(=O)c2cccc(OC)c2)CC1 | -1.33% |
| Cc1cccc2nc(CSCc3nnnn3C(C)C)cn12 | 1.24% |
| Cc1noc(CCCC(=O)NCC2CCS(=O)(=O)C2)n1 (stereo unspecified) | -16.4% |
| Cc1cccc(C(=O)N2CCCC[C@]3(C)NC(=O)CCC[C@H]23)n1 | -21.3% |
| O=C(C1CCCN1c1ncnc2ccsc12)N1CCSCC1 (stereo unspecified) | 3% |
| CCn1cnnc1CNC(=O)N1CCN(CC(C)C)CC1 | 9.18% |
| CC(NC(=O)NCc1ccoc1)c1ccc2c(c1)CC(=O)N2 (stereo unspecified) | -1.82% |
| COc1ccc(CC(=O)N2CC(=O)NCC(C)(C)C2)cc1 | -0.634% |
| COCc1nccc(C2CCCN(Cc3ccc(C#N)cc3F)C2)n1 (stereo unspecified) | 27.3% |

| SMILES | cytotoxicity at 10 µM |
| --- | --- |
| c1csc(CNCC2COCc3c(-c4ccoc4)nnn3C2)n1 (stereo unspecified) | -107% |
| Cc1nnc(SCCC(=O)N(C)Cc2ccc(F)cc2F)[nH]1 | 5.21% |
| CCCc1noc(CN2CCN(c3nccs3)CC2)n1 | -3.43% |
| CCc1cc(=O)n(CC(=O)N2CCCCC2)c(-c2cccc(F)c2)n1 | 11.4% |
| O=C(CN1CCOC(Cn2cccn2)C1)NCCc1ccc(F)cc1 (stereo unspecified) | -15.6% |
| CCCn1nc2c(cc1=O)CN(Cc1nc(C)c(C)o1)CC2 | -6.16% |
| Cc1ccccc1C(=O)NC[C@@H]1CCN(C(=O)CN2CCCC2)C[C@H]1O | -39.8% |
| CC1(C)CCC(C(=O)N2CCCO2)c2ccccc21 (stereo unspecified) | -0.636% |
| Cn1cc(S(=O)(=O)N2CCC(OCCCc3ccccc3)C2)cn1 (stereo unspecified) | 8.93% |
| CN1CCC(N(Cc2ccccc2)C(=O)c2ccn3ccnc3c2)CC1 | 5.63% |
| CCc1cc(N(C)Cc2ccncn2)n2nc(C)c(C)c2n1 | 4.34% |
| CC(C(=O)NCCCN1CCN(c2ccccc2)CC1)n1cncn1 (stereo unspecified) | -5.93% |
| CN1CCN(C(=O)CCC(=O)c2cccs2)Cc2ccccc21 | -57.8% |
| N[C@H]1CN(C(=O)Cc2ccc(Cl)c(Cl)c2)C[C@@H]1C1CC1 | -14.4% |
| Cn1cc(CN2CCCCC2c2ccc(-c3cccc(Cl)c3)nc2)cn1 (stereo unspecified) | -8.51% |
| CCc1nc(C2CCCN(C(=O)c3ccc4c(c3)nnn4C)C2)no1 (stereo unspecified) | -3.3% |
| O=c1cc(Cn2cncn2)nc2n1CCCN(Cc1ccoc1)C2 | 3.37% |
| CCOc1ncccc1NC(=O)c1ccc(C)s1 | -3.89% |
